The structures appear in SMILES notation.

The series can be described thus: Toxicity liver stage against HepG2, at 10uM. Type of series: cell-based. Also noted: test concentration 10 uM, cell line HepG2-A16-CD81EGFP. Conditions: human, HepG2-A16-CD81EGFP cells; read-out: INHIBITION
An outline of the steps: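 Uninfected HepG2-A16-CD81EGFP cells, 3 × 10^3 per well, 1536-well, plated on prespotted compound at 10 μM final, parasite-free screening media added to match infected plates; puromycin 10 μM positive, DMSO 0.5% negative; run in parallel with 48 h PbLuc assay at 37 °C, 5% CO2; viability by CellTiter-Glo luminescence, normalized to controls.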
As for `Cc1cc(CN(Cc2ccccc2)C2CC2)on1`, the cytotoxicity at 10 µM is 0.174%. Turning to `Cc1noc(CNC2CCCN(Cc3noc(C4CC4)n3)C2)n1` (stereo not drawn), the cytotoxicity at 10 µM was -1.7%.

As to `NC(=O)c1c(SCCN2CCOCC2)sc2c(O)cc(=O)[nH]c12`, the cytotoxicity at 10 µM stood at 1.17%. To `Cc1ccc(CNC2CCCc3c2cnn3C)s1` (stereo not drawn) belongs -0.987%; to `CNc1ccccc1C(=O)N(C)CCc1ccccc1`, -1.76%; to `CC(C)N1CCc2ncn(C(C)C)c2C1C(=O)N1CCN(C)CC1` (stereo not drawn), -0.849%. To `c1cncc(COCC2CN(Cc3ccco3)Cc3ccnn3C2)c1` (stereo not drawn) belongs -14.4%; to `Cc1cccc(N2CCCC2c2nc(C)ncc2CN(C)C)n1` (stereo not drawn), -2.17%.

On to `COc1ccc(F)cc1S(=O)(=O)NCC(O)c1sccc1C` (stereo not drawn), for which the cytotoxicity at 10 µM was -0.269%.

With `CCOc1ccc(N(CCC#N)C(=O)c2ccc(SC)nc2)cc1`, the cytotoxicity at 10 µM worked out at 5.93%.

`CC(=O)Nc1nc(C(=O)Nc2ccc(N3CCCCC3)nc2)cs1`: the cytotoxicity at 10 µM was determined as 9.46%. To `CC(C)(C)c1ccc(CN2C[C@H]3CC(O)C[C@H]3C2)c(OCC(N)=O)c1` (stereo partly drawn) belongs 2.71%. In the case of `COC(=O)c1occc1Cn1cc(Br)cn1` it was -5.63%. Turning to `CCCN(CCC)c1nc(N)nc(-c2cc(Cl)ccc2OC)n1`, the cytotoxicity at 10 µM was 7.43%. In the case of `O=S(=O)(C1CC1)N1CCC2(CC1)CN(Cc1ccccn1)CCO2` it was -0.358%. In the case of `CC(C)c1n[nH]c(C2CN(C(=O)Cn3ccccc3=O)CCO2)n1` (stereo not drawn) it was -0.924%; in that of `CCN1CCN(C2CCN(Cc3nnc(C4CC4)o3)CC2)C1=O`, 1.75%; in that of `CC(C)CNC(=O)NC(=O)C(C)Nc1cccc(CN2CCOC2=O)c1` (stereo not drawn), -3.37%. In the case of `COCC1CN(C(=O)CC2=CCCCC2)Cc2nnn(CC3CC3)c21` (stereo not drawn) it was -116%. Regarding `CCC(NC(=O)NC1CCN(S(C)(=O)=O)CC1)c1cccs1` (stereo not drawn), the cytotoxicity at 10 µM is -11.6%. Regarding `CCCc1cnc(C)nc1N1CCC(Cc2cccc(C(N)=O)c2)C1` (stereo not drawn), the cytotoxicity at 10 µM worked out at 3.52%. For the molecule `CN(C)S(=O)(=O)N1CCC(OCCCc2ccccc2)C1` (stereo not drawn), the cytotoxicity at 10 µM came to 0.696%. In the case of `Cc1cnn(CC2CCCN2C(=O)Cc2c(C)nc(C)[nH]c2=O)c1` (stereo not drawn) it was -3.63%; in that of `O=C(NC1CC1)C(c1ccccc1)N1CCN(Cc2ccc(Cl)s2)CC1` (stereo not drawn), 4.46%; in that of `Cn1cnn(Cc2ccccc2F)c1=O`, -3.09%. To `Cc1cc(-c2ccnn2C)nc(C2CCCN(S(C)(=O)=O)C2)n1` (stereo not drawn) belongs 3.33%; to `O=C(NCCNc1ncccn1)N1CC=C(c2ccccc2)CC1`, 12.6%.

Consider `Cc1ccc(C)c2c(O)cc(CN3CCC(=O)NCC3C)nc12` (stereo not drawn), for which the cytotoxicity at 10 µM amounted to 2.11%.

As for `COc1c(C)cnc(CN(C)C(=O)c2ccccn2)c1C`, the cytotoxicity at 10 µM amounted to 0.22%.

For the molecule `Cc1nc(NCC2CC2)nc2c1COCC21CCN(C(=O)C(C)(C)C)C1` (stereo not drawn), the cytotoxicity at 10 µM is -77.8%.

Turning to `CN(C)CCN1C[C@@H]2CN(C(=O)C3CCOC3)C[C@@H]2C1=O` (stereo partly drawn), the cytotoxicity at 10 µM is -5.18%. To `O=C([C@@H]1CCCO1)N1CCC(Cn2cc(-c3ccsc3)nn2)CC1` belongs 3.43%; to `COc1ccc(Cn2nnnc2SCC2CCCN(C)C2)cc1` (stereo not drawn), -1.33%; to `Cc1csc(N2CCN(CC(=O)N3CCNC3=O)CC2C)n1` (stereo not drawn), -12.4%. In the case of `Cc1cccc(C(C(=O)NCCCc2ccncc2)N(C)C)c1` (stereo not drawn), the cytotoxicity at 10 µM was -8.38%. To `O=C(CN1CCCC1c1nc(-c2ccccc2)no1)N1CCOCC1` (stereo not drawn) belongs 4.17%; to `CC=C(C)C(=O)NS(=O)(=O)c1ccc(Cl)cn1`, 7.04%; to `CC(C)(C)S(=O)(=O)CCNC(=O)c1cnc(-c2ccccc2)nc1`, 2.92%. On to `COc1cccc(CCC2CCCCN2)c1` (stereo not drawn), for which the cytotoxicity at 10 µM is -1.73%.

Consider `O=C(Cc1cc2c(cc1Br)OCCO2)NC1CCS(=O)(=O)C1` (stereo not drawn), for which the cytotoxicity at 10 µM amounted to 10.1%.

`O=C(NCCN1CCCCC1)c1cccc(Cl)c1Cl`: the cytotoxicity at 10 µM came out at 6.04%. Turning to `Cc1ccsc1CNC(=O)CSc1nnc[nH]1`, the cytotoxicity at 10 µM was -0.655%. On to `Cn1cc(CN2CCCC(CCc3ccc(F)cc3F)C2)cn1` (stereo not drawn), for which the cytotoxicity at 10 µM was -10.4%.

For `Cc1cnc(CC2COCCN(C(=O)c3cncs3)C2)cn1` (stereo not drawn), the cytotoxicity at 10 µM amounted to 3.65%. Consider `CN1[C@H](CN2CCCC2)C[C@@H]2CN(C(=O)c3cccn3C)CC[C@@H]21`, for which the cytotoxicity at 10 µM worked out at 5.57%.

For `CC(C)c1cc(NC2CCN(C(=O)N3CCCC3)CC2)ncn1`, the cytotoxicity at 10 µM turned out to be 10.2%.

As to `CC(C)c1noc(C2CCCN2C(=O)Cc2cn3ccsc3n2)n1` (stereo not drawn), the cytotoxicity at 10 µM was found to be 4.52%. As to `CC(=O)N1CCCC1c1ccnc(Nc2cncnc2)n1` (stereo not drawn), the cytotoxicity at 10 µM was -25.6%. To `CC(Cn1ccnc1)NC(=O)N1CCN(Cc2cccnc2)CC1` (stereo not drawn) belongs 4.31%; to `COc1cccc(CCNC(=O)NC(C)C)c1O`, 2.27%. Consider `CCN1CCN(C(=O)c2cc(C(=O)OC)nn2-c2ccccc2)CC1`, for which the cytotoxicity at 10 µM was -13.4%.

Consider `CC(C)c1ncncc1C(=O)N1CCN(Cc2cccnc2)CC1`, for which the cytotoxicity at 10 µM is -5.85%. To `CN1CCN(Cc2ccccc2CNC(=O)c2cc(Br)ccc2F)CC1` belongs 6.37%; to `CCSc1ncc(CN2CCN(c3ccc(C#N)cc3)C(=O)C2)cn1`, -2.54%. Consider `c1ccc2nc(N3CCCC3)c(NCc3nnc4n3CCC4)nc2c1`, for which the cytotoxicity at 10 µM was 6.9%. To `Cn1c(N)c2c(=O)n(C)c(-c3ccccc3)cc2c(C#N)c1=O` belongs 1.57%; to `Cc1nn(C)c(Cl)c1C1CCCN1C(=O)c1cc(C2CC2)on1` (stereo not drawn), -13.3%. In the case of `CCS(=O)(=O)N1CCc2c(cccc2NC(=O)NCCO)C1` it was -7.47%; in that of `CN(Cc1ccncc1)C1COC2(CCN(Cc3ccccn3)CC2)C1` (stereo not drawn), -103%. In the case of `CCCc1nnc(NC2CCN(C3CCOCC3)CC2)o1` it was -4.92%; in that of `CC(C)c1nc2n(n1)CC(NCc1nnc(-c3ccco3)o1)CC2` (stereo not drawn), -9.78%; in that of `O=C([C@H]1COC[C@H]2CN(C3CCCC3)C[C@H]21)N1CCCO1`, 2.14%. Regarding `CC1CN(C(=O)c2nccnc2N)c2ccc(F)cc2O1` (stereo not drawn), the cytotoxicity at 10 µM stood at 4.28%. To `Cc1nc(C(C)C)ncc1C(=O)N1CCC(c2ccccc2C(=O)O)C1` (stereo not drawn) belongs 1.93%. To `O=C(NCC(=O)N1CCc2ccccc2C1)c1cnccn1` belongs -4.81%.

Turning to `Cn1cc(CNC(=O)c2cc3c(s2)CCCCC3)cn1`, the cytotoxicity at 10 µM was -12%. To `Cc1cc(NC(=O)CN2CCc3nn(C)c(=O)cc3C2)no1` belongs -5.04%; to `CCC(C(=O)NCc1ccncc1)N(c1cccc(Cl)c1)S(C)(=O)=O` (stereo not drawn), -4.31%; to `CS(=O)(=O)N1CCCC12CCCN(C(=O)c1ccno1)C2` (stereo not drawn), -172%. With `COc1ccc2c(ccn2CCC(=O)N[C@H](C(=O)O)C(C)C)c1`, the cytotoxicity at 10 µM was 5.98%. To `O=C(CCc1ccsc1)N1CCC(n2cc(CO)nn2)CC1` belongs -3.37%.

As to `Cc1nccc(N2CCCC2CCNS(C)(=O)=O)n1` (stereo not drawn), the cytotoxicity at 10 µM was 0.146%. Consider `Cc1nnc(N2CCOC(C)(C(=O)NC3CCCC3)C2)c2ccccc12` (stereo not drawn), for which the cytotoxicity at 10 µM was 7.92%.

Take `Cc1ccc(-c2nc(CN3CCN(S(=O)(=O)N(C)C)CC3)cs2)o1`: the cytotoxicity at 10 µM came to 6.81%. For the molecule `c1ccc(Cc2noc(CN3CCCCC3Cn3cncn3)n2)cc1` (stereo not drawn), the cytotoxicity at 10 µM is -13.2%.

As to `CC(=O)c1cc(CC(=O)NCc2ccsc2)cs1`, the cytotoxicity at 10 µM was determined as 2.29%. `O=C(C1CC1)N1CCN(Cc2ccncc2)c2ncccc2C1`: the cytotoxicity at 10 µM is -3.88%.

In the case of `CSc1ccc(CNc2ccccc2CN2CCC(O)CC2)cc1`, the cytotoxicity at 10 µM was -4.75%. To `Cc1nc2c(c(=O)[nH]1)CN(C(=O)CCC1CCCN(C)C1)C2` (stereo not drawn) belongs -7.76%; to `Cc1cc(CN2CC[C@H]3[C@H]2CCN3S(C)(=O)=O)oc1C`, -1.69%. In the case of `Cn1cc(S(=O)(=O)Nc2c(F)cccc2N2CCCC2)cn1` it was -4.24%; in that of `CCN1CCN(C(=O)c2nc(C)n(-c3ccccc3Cl)n2)CC1`, -2.87%. As for `Cc1cccc(CN2Cc3[nH]nc(COCc4nccs4)c3C2)n1`, the cytotoxicity at 10 µM was -7.12%.

With `CN1CCOC(CNCCCOc2ccc(C#N)cc2)C1` (stereo not drawn), the cytotoxicity at 10 µM was 6.91%. To `CCc1ncc(C(=O)N2CCOCC2c2c(C)n[nH]c2C)s1` (stereo not drawn) belongs -5.61%; to `Cc1cccc(Oc2nccnc2C2CCN(C(=O)C(C)(C)N)CC2)c1`, -9.44%; to `N#Cc1c(Cl)nsc1NCc1ccc(N2CCC(CO)CC2)cc1`, -4.73%.

With `COCCN1CCCC(CN(C)c2nc3c(s2)c(C)nn3C)C1` (stereo not drawn), the cytotoxicity at 10 µM is 5.37%. To `CCc1nc(C)c(C2CC(=O)Nc3c2c(-c2cccnc2)nn3C)[nH]1` (stereo not drawn) belongs -8.13%; to `O=C(N1CCC(Oc2ccncc2)C1)C1(c2ccccc2F)CC1` (stereo not drawn), -10.4%; to `CC(C)OCc1nn(C)c2c1CCN(CC1CC1)C2`, 4.91%. To `O=S(=O)(NCC1COc2ccccc2C1)N1CCCCCC1` (stereo not drawn) belongs -0.138%; to `O=C(C1CC1)N1CCC(Nc2nc(O)cc(-c3ccsc3)n2)CC1`, 5.29%. In the case of `Cn1nc(Br)c2c(NCCNc3ncccn3)ncnc21` it was 11.3%.

Turning to `Cc1nn(C)c(C)c1C1CCCN1Cc1cccc(C(=O)N(C)C)c1` (stereo not drawn), the cytotoxicity at 10 µM was -11.9%. In the case of `CCN(CC1CCOC1)C(=O)c1ccc(COc2ccccc2C#N)o1` (stereo not drawn) it was 3.34%; in that of `Cc1cnn(C2CN(c3nc(C)cc(N(C)C)n3)C2)c1`, -5.12%; in that of `Cc1cc(CNC(=O)NC(C)(CO)C2CC2)c(C)s1` (stereo not drawn), 3.46%.

The record behind these values is ChEMBL document CHEMBL4513216, “Probing the Open Global Health Chemical Diversity Library for Multistage-Active Starting Points for Next-Generation Antimalarials” (ACS Infect Dis, 2020).
